Experimental data published in ChEMBL document CHEMBL1127783, “Sugar-linked dithiocarbamates as modulators of metabolic and genotoxic properties of N-nitroso compounds” (J Med Chem, 1994).
Values joined by “and” are separate entries in the source; they are usually repeats but may differ in a detail not shown here. Identical values can stand only once.

Legend:
[1] = Tested for half life gamma after intravenous bolus administration of 100 mg/kg in rat 1; assay type: ADME, organism-based; design: dose 100 mg/kg, route intravenous; settings: in vivo, read-out: T1/2 gamma
Outline: (§1)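 Rats (two per compound) were catheterised in the jugular vein under chloral hydrate. A 100 mg/kg iv bolus was given through the catheter, followed by a saline rinse. Serial blood samples (250–300 μL) were collected into heparinized tubes and centrifuged for plasma. Each rat's plasma concentration–time data were fitted by nonlinear regression to a compartment model to derive AUC, MRT, CL, Vss and phase half-lives. Body weight was recorded for each rat.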

Rattus norvegicus [2] = organism: Rattus norvegicus; assay: Tested in vitro for N-nitrosodimethylamine (NDMA) demethylase activity at 2 mM for 2 mM concentration of formaldehyde; assay type: functional
Outline: (§2)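 Liver microsomal fraction from untreated male Sprague–Dawley rats with NADPH-generating system. NDMA substrate 0.1–1 mM; test compound 2–20 mM or DDTC 2 mM added. Formaldehyde and acetaldehyde formed measured as (2,4-dinitrophenyl)hydrazones. Mean ± SD of three separate experiments.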

[3] = Tested for half life beta after intravenous bolus administration of 100 mg/kg in rat 2; assay type: ADME, organism-based; design: dose 100 mg/kg, route intravenous; settings: in vivo, read-out: T1/2 beta; outline: as §1
Rattus norvegicus [4] = assay: Tested for half life beta after intravenous bolus administration of 100 mg/kg in rat 1; assay type: ADME, organism-based; design: dose 100 mg/kg, route intravenous; settings: in vivo; outline: as §1
Rattus norvegicus [5] = assay: Tested for cumulative urinary excretion following intraperitoneal dose of 100 mg/kg in rat at 8-24 hr was recovered; assay type: functional, Urine
Outline: (§3)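 Rats (five per group) were given a single 100 mg/kg dose ip or as an iv bolus. Each was housed alone in a metabolism cage, and urine was collected over 0–8 h and 8–24 h. Parent compound and the monosaccharide-linked metabolite in urine were quantified and reported as cumulative % of dose, mean ± SD.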

Rattus norvegicus [6] = assay: Tested for cumulative urinary excretion following intraperitoneal dose of 100 mg/kg in rat at 0-8 h; assay type: functional, Urine; outline: as §3
Rattus norvegicus [7] = assay: Tested for total body clearance (CL) after intravenous bolus administration of 100 mg/kg in rat 2; assay type: ADME, organism-based; design: dose 100 mg/kg, route intravenous; settings: in vivo; outline: as §1
Rattus norvegicus [8] = assay: Tested for steady state volume of distribution (Vss) after intravenous bolus administration of 100 mg/kg in rat 2; assay type: ADME, organism-based; design: dose 100 mg/kg, route intravenous; settings: in vivo; outline: as §1
[9] = Tested for the half life period in alpha glucosidase at pH of 7.4; 9-18 days; assay type: ADME; settings: pH 7.4
Rattus norvegicus [10] = assay: Tested for total body clearance (CL) after intravenous bolus administration of 100 mg/kg in rat 1; assay type: ADME, organism-based; design: dose 100 mg/kg, route intravenous; settings: in vivo; outline: as §1
Rattus norvegicus [11] = assay: Tested for cumulative urinary excretion following intravenous bolus dose of 100 mg/kg in rat at 8-24 h; assay type: functional, Urine; outline: as §3
[12] = Tested for half -life alpha after intravenous bolus administration of 100 mg/kg in rat 1; assay type: ADME, organism-based; design: dose 100 mg/kg, route intravenous; settings: in vivo, read-out: T1/2 alpha; outline: as §1
Rattus norvegicus [13] = assay: Tested for cumulative urinary excretion following intraperitoneal dose of 100 mg/kg in rat at 8-24 h; assay type: functional, Urine; outline: as §3
Rattus norvegicus [14] = organism: Rattus norvegicus; assay: Tested in vitro for N-nitrosodimethylamine (NDMA) demethylase activity at 2 mM for 20 mM concentration of formaldehyde; assay type: functional; outline: as §2
Rattus norvegicus [15] = assay: Tested for steady state volume of distribution (Vss) after intravenous bolus administration of 100 mg/kg in rat 1; assay type: ADME, organism-based; design: dose 100 mg/kg, route intravenous; settings: in vivo; outline: as §1
Rattus norvegicus [16] = organism: Rattus norvegicus; assay: Tested in vitro for N-nitrosodimethylamine (NDMA) demethylase activity at 2 mM for 5 mM concentration of formaldehyde; assay type: functional; outline: as §2
Rattus norvegicus [17] = organism: Rattus norvegicus; assay: Tested in vitro for N-nitrosodimethylamine (NDMA) demethylase activity at 0.1 mM for 2 mM concentration of acetaldehyde; assay type: functional; outline: as §2
Rattus norvegicus [18] = organism: Rattus norvegicus; assay: Tested in vitro for N-nitrosodimethylamine (NDMA) demethylase activity at 1 mM for 2 mM concentration of formaldehyde; assay type: functional; outline: as §2
Rattus norvegicus [19] = assay: Tested for area under the curve (AUC) after intravenous bolus administration of 100 mg/kg in rat 2; assay type: ADME, organism-based; design: dose 100 mg/kg, route intravenous; settings: in vivo; outline: as §1
Rattus norvegicus [20] = organism: Rattus norvegicus; assay: Tested in vitro for N-nitrosodimethylamine (NDMA) demethylase activity at 0.1 mM for 2 mM concentration of formaldehyde; assay type: functional; outline: as §2
Rattus norvegicus [21] = assay: Tested for cumulative urinary excretion following intravenous bolus dose of 100 mg/kg in rat at 8-24 h was recovered; assay type: functional, Urine; outline: as §3
Rattus norvegicus [22] = organism: Rattus norvegicus; assay: Tested in vitro for N-nitrosodimethylamine (NDMA) demethylase activity at 2 mM for 5 mM concentration of acetaldehyde; assay type: functional; outline: as §2
[23] = Tested for the half life period in phosphate buffer at pH of 7.4; Stable; assay type: ADME; settings: pH 7.4
Rattus norvegicus [24] = organism: Rattus norvegicus; assay: Tested in vitro for N-nitrosodimethylamine (NDMA) demethylase activity at 0.1 mM for 0 mM concentration of acetaldehyde; assay type: functional; outline: as §2
Rattus norvegicus [25] = organism: Rattus norvegicus; assay: Tested in vitro for N-nitrosodimethylamine (NDMA) demethylase activity at 0.1 mM for 0 mM concentration of formaldehyde; assay type: functional; outline: as §2
[26] = Tested for half life gamma after intravenous bolus administration of 100 mg/kg in rat 2; assay type: ADME, organism-based; design: dose 100 mg/kg, route intravenous; settings: in vivo, read-out: T1/2 gamma; outline: as §1
Rattus norvegicus [27] = organism: Rattus norvegicus; assay: Tested in vitro for N-nitrosodimethylamine (NDMA) demethylase activity at 2 mM for 0 mM concentration of acetaldehyde; assay type: functional; outline: as §2
Rattus norvegicus [28] = assay: Tested for area under the curve (AUC) after intravenous bolus administration of 100 mg/kg in rat 1; assay type: ADME, organism-based; design: dose 100 mg/kg, route intravenous; settings: in vivo; outline: as §1
Rattus norvegicus [29] = assay: Tested for cumulative urinary excretion following intraperitoneal dose of 100 mg/kg in rat at 0-8 hr was recovered; assay type: functional, Urine; outline: as §3
Rattus norvegicus [30] = assay: Tested for body weight after intravenous bolus administration of 100 mg/kg in rat 2; assay type: ADME, organism-based; design: dose 100 mg/kg, route intravenous; settings: in vivo; outline: as §1
Rattus norvegicus [31] = assay: Tested for cumulative urinary excretion following intravenous bolus dose of 100 mg/kg in rat at 0-8 hr was recovered; assay type: functional, Urine; outline: as §3
Rattus norvegicus [32] = assay: Tested ex vivo for analysis of DNA single-strand breaks in primary rat hepatocyte by oral treatment of NDEA during second gavage, 2 hr after first gavage.; assay type: functional
Outline: (§4)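 Fasted rats given a first gavage of 0.5 mmol/kg test agent or saline, then NDEA (1.4 mg/kg) or saline by a second gavage 2 h later, both in 10 mL NaCl/kg. At 1 h after the second gavage, hepatocytes were isolated by two-step in situ perfusion under metophane anaesthesia. Alkaline filter elution: 1.5 × 10⁶ cells/filter, lysis at pH 10 with SDS/proteinase K, ten elution fractions, DNA measured by Hoechst 33258 fluorescence. Readout is control minus treated % DNA retained on filter; n = 6.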

Rattus norvegicus [33] = assay: Tested ex vivo for analysis of DNA single-strand breaks in primary rat hepatocyte by oral treatment of NDEA during first gavage; assay type: functional
Rattus norvegicus [34] = assay: Tested ex vivo for analysis of DNA single-strand breaks in primary rat hepatocyte by oral treatment of NaCl during second gavage, 2 hr after first gavage.; assay type: functional; outline: as §4
Rattus norvegicus [35] = organism: Rattus norvegicus; assay: Tested in vitro for N-nitrosodimethylamine (NDMA) demethylase activity at 2 mM for 0 mM concentration of formaldehyde; assay type: functional; outline: as §2
[36] = Tested for the half life period in beta glucosidase at pH of 7.4; 6-12 days; assay type: ADME; settings: pH 7.4
[37] = Tested for half -life alpha after intravenous bolus administration of 100 mg/kg in rat 2; assay type: ADME, organism-based; design: dose 100 mg/kg, route intravenous; settings: in vivo, read-out: T1/2 alpha; outline: as §1
Rattus norvegicus [38] = assay: Tested ex vivo for analysis of DNA single-strand breaks in primary rat hepatocyte by oral treatment of NaCl during first gavage; assay type: functional; outline: as §4
Rattus norvegicus [39] = organism: Rattus norvegicus; assay: Tested in vitro for N-nitrosodimethylamine (NDMA) demethylase activity at 0.5 mM for 2 mM concentration of formaldehyde; assay type: functional; outline: as §2
Rattus norvegicus [40] = assay: Tested for mean residence time (MRT) after intravenous bolus administration of 100 mg/kg in rat 2; assay type: ADME, organism-based; design: dose 100 mg/kg, route intravenous; settings: in vivo; outline: as §1
Rattus norvegicus [41] = assay: Tested for cumulative urinary excretion following intravenous bolus dose of 100 mg/kg in rat at 0-8 h; assay type: functional, Urine; outline: as §3
Rattus norvegicus [42] = assay: Tested for mean residence time (MRT) after intravenous bolus administration of 100 mg/kg in rat 1; assay type: ADME, organism-based; design: dose 100 mg/kg, route intravenous; settings: in vivo; outline: as §1
Rattus norvegicus [43] = organism: Rattus norvegicus; assay: Tested in vitro for N-nitrosodimethylamine (NDMA) demethylase activity at 1 mM for 2 mM concentration of acetaldehyde; assay type: functional; outline: as §2
Rattus norvegicus [44] = organism: Rattus norvegicus; assay: Tested in vitro for N-nitrosodimethylamine (NDMA) demethylase activity at 2 mM for 2 mM concentration of acetaldehyde; assay type: functional; outline: as §2
Rattus norvegicus [45] = assay: Tested for body weight after intravenous bolus administration of 100 mg/kg in rat 1; assay type: ADME, organism-based; design: dose 100 mg/kg, route intravenous; settings: in vivo; outline: as §1
Rattus norvegicus [46] = organism: Rattus norvegicus; assay: Tested in vitro for N-nitrosodimethylamine (NDMA) demethylase activity at 0.5 mM for 2 mM concentration of acetaldehyde; assay type: functional; outline: as §2

CCN(CC)C(=S)SC1OC(CO)C(O)C(O)C1O (stereo not given)
half-life [1]: 88.8 min
Formaldehyde (Rattus norvegicus [2]): 14.7 nM (mg of protein)-1
half-life [3]: 23.6 min
T1/2 beta (Rattus norvegicus [4]): 19.3 min
Excretion (Rattus norvegicus [5]): 1 % of dose
Excretion (Rattus norvegicus [6]): 31.2 % of dose
Clearance (Rattus norvegicus [7]): 2.53 L/h/kg
Vss (Rattus norvegicus [8]): 0.1848 L/kg
half-life [9]: 216 h
Clearance (Rattus norvegicus [10]): 1.53 L/h/kg
Excretion (Rattus norvegicus [11]): 1.5 % of dose
half-life [12]: 3.7 min
Excretion (Rattus norvegicus [13]): 2.2 % of dose
Formaldehyde (Rattus norvegicus [14]): 1.5 nM (mg of protein)-1
Vss (Rattus norvegicus [15]): 0.1526 L/kg
Formaldehyde (Rattus norvegicus [16]): 11.9 nM (mg of protein)-1
Acetaldehyde (Rattus norvegicus [17]): 10.9 nM (mg of protein)-1
Formaldehyde (Rattus norvegicus [18]): 6.2 nM (mg of protein)-1
AUC (Rattus norvegicus [19]): 11.4 uM min l-1
Formaldehyde (Rattus norvegicus [20]): 1.2 nM (mg of protein)-1
Excretion (Rattus norvegicus [21]): 1.2 % of dose
Acetaldehyde (Rattus norvegicus [22]): 25.9 nM (mg of protein)-1
T1/2 [23]: Stable
Acetaldehyde (Rattus norvegicus [24]): 0 nM (mg of protein)-1
Formaldehyde (Rattus norvegicus [25]): 4.6 nM (mg of protein)-1
half-life [26]: 129 min
Acetaldehyde (Rattus norvegicus [27]): 0 nM (mg of protein)-1
AUC (Rattus norvegicus [28]): 17.6 uM min l-1
Excretion (Rattus norvegicus [29]): 21 % of dose
Body weight (Rattus norvegicus [30]): 150 g
Excretion (Rattus norvegicus [31]): 13.1 % of dose
DNA on filter (Rattus norvegicus [32]): 77
Viability (Rattus norvegicus [32]): 106%
DNA on filter (Rattus norvegicus [33]): 74
Viability (Rattus norvegicus [33]): 92%
DNA on filter (Rattus norvegicus [34]): 58
Viability (Rattus norvegicus [34]): 100%
Formaldehyde (Rattus norvegicus [35]): 15 nM (mg of protein)-1
half-life [36]: 144 h
half-life [37]: 5.2 min
DNA on filter (Rattus norvegicus [38]): 60
Viability (Rattus norvegicus [38]): 82%
Formaldehyde (Rattus norvegicus [39]): 9 nM (mg of protein)-1
MRT (Rattus norvegicus [40]): 43.8 min
Excretion (Rattus norvegicus [41]): 34.5 % of dose
MRT (Rattus norvegicus [42]): 59.8 min
Acetaldehyde (Rattus norvegicus [43]): 4.3 nM (mg of protein)-1
Acetaldehyde (Rattus norvegicus [44]): 13.8 nM (mg of protein)-1 and 31.5 nM (mg of protein)-1
Body weight (Rattus norvegicus [45]): 140 g
Acetaldehyde (Rattus norvegicus [46]): 8.5 nM (mg of protein)-1
